Test results: ChEMBL document CHEMBL3046106, “Synthesis and herbicidal activity of diphenyl ether derivatives containing unsaturated carboxylates” (J Agric Food Chem, 2011)

Columns and labels:
Type in all cases: functional
[1] = tested on: Abutilon theophrasti; test: Herbicidal activity against Abutilon theophrasti (velvetleaf) at 40 g/hm2 postemergent application after 2 weeks
Method in brief: (§1)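 Seedlings grown 14 days in the greenhouse; plants uniform in size and stage were chosen. Test compound in acetone sprayed post-emergence at a carrier volume equivalent to 187 L/ha. Plants returned to the greenhouse and watered; untreated plants served as control. Each species scored visually two weeks after application on a 0–100 scale (0 no activity, 100 total control).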

[2] = tested on: Echinochloa crus-galli; test: Herbicidal activity against Echinochloa crus-galli (barnyard grass) at 40 g/hm2 postemergent application after 2 weeks; method in brief: as §1
[3] = tested on: Digitaria sanguinalis; test: Herbicidal activity against Digitaria sanguinalis (hairy crabgrass) at 200 g/hm2 postemergent application after 2 weeks; method in brief: as §1
[4] = tested on: Digitaria sanguinalis; test: Herbicidal activity against Digitaria sanguinalis (hairy crabgrass) at 40 g/hm2 postemergent application after 2 weeks; method in brief: as §1
[5] = tested on: Echinochloa crus-galli; test: Herbicidal activity against Echinochloa crus-galli (barnyard grass) at 1000 g/hm2 postemergent application after 2 weeks; method in brief: as §1
[6] = tested on: Echinochloa crus-galli; test: Herbicidal activity against Echinochloa crus-galli (barnyard grass) at 200 g/hm2 postemergent application after 2 weeks; method in brief: as §1
[7] = tested on: Abutilon theophrasti; test: Herbicidal activity against Abutilon theophrasti (velvetleaf) at 200 g/hm2 postemergent application after 2 weeks; method in brief: as §1
[8] = tested on: Digitaria sanguinalis; test: Herbicidal activity against Digitaria sanguinalis (hairy crabgrass) at 1000 g/hm2 postemergent application after 2 weeks; method in brief: as §1
[9] = tested on: Abutilon theophrasti; test: Herbicidal activity against Abutilon theophrasti (velvetleaf) at 1000 g/hm2 postemergent application after 2 weeks; method in brief: as §1
[10] = tested on: Echinochloa crus-galli; test: Herbicidal activity against Echinochloa crus-galli (barnyard grass) at 480 g/hm2 postemergent application after 2 weeks; method in brief: as §1
[11] = tested on: Abutilon theophrasti; test: Herbicidal activity against Abutilon theophrasti (velvetleaf) at 120 g/hm2 postemergent application after 2 weeks; method in brief: as §1
[12] = tested on: Echinochloa crus-galli; test: Herbicidal activity against Echinochloa crus-galli (barnyard grass) at 120 g/hm2 postemergent application after 2 weeks; method in brief: as §1
[13] = tested on: Digitaria sanguinalis; test: Herbicidal activity against Digitaria sanguinalis (hairy crabgrass) at 120 g/hm2 postemergent application after 2 weeks; method in brief: as §1
[14] = tested on: Abutilon theophrasti; test: Herbicidal activity against Abutilon theophrasti (velvetleaf) at 30 g/hm2 postemergent application after 2 weeks; method in brief: as §1
[15] = tested on: Digitaria sanguinalis; test: Herbicidal activity against Digitaria sanguinalis (hairy crabgrass) at 30 g/hm2 postemergent application after 2 weeks; method in brief: as §1
[16] = tested on: Abutilon theophrasti; test: Herbicidal activity against Abutilon theophrasti (velvetleaf) at 480 g/hm2 postemergent application after 2 weeks; method in brief: as §1
[17] = tested on: Echinochloa crus-galli; test: Herbicidal activity against Echinochloa crus-galli (barnyard grass) at 30 g/hm2 postemergent application after 2 weeks; method in brief: as §1
[18] = tested on: Digitaria sanguinalis; test: Herbicidal activity against Digitaria sanguinalis (hairy crabgrass) at 480 g/hm2 postemergent application after 2 weeks; method in brief: as §1

Row | SMILES | Activity [1] | Activity [2] | Activity [3] | Activity [4] | Activity [5] | Activity [6] | Activity [7] | Activity [8] | Activity [9] | Activity [10] | Activity [11] | Activity [12] | Activity [13] | Activity [14] | Activity [15] | Activity [16] | Activity [17] | Activity [18]
1 | COCCOC(=O)/C=C(\C)OC(=O)c1cc(Oc2ccc(C(F)(F)F)cc2Cl)ccc1[N+](=O)[O-] | 98% | 20% | 35% | 30% | 80% | 30% | 100% | 75% | 100% |  |  |  |  |  |  |  |  | 
2 | C=C(COC(=O)c1cc(Oc2ccc(C(F)(F)F)cc2Cl)ccc1Cl)C(=O)OC | 10% | 5% | 25% | 10% | 75% | 15% | 98% | 30% | 100% |  |  |  |  |  |  |  |  | 
3 | CCOC(=O)/C=C/COC(=O)c1cc(Oc2ccc(C(F)(F)F)cc2Cl)ccc1Cl | 98% | 15% | 30% | 20% | 85% | 45% | 100% | 70% | 100% |  |  |  |  |  |  |  |  | 
4 | C=C(COC(=O)c1cc(Oc2ccc(C(F)(F)F)cc2Cl)ccc1Cl)C(=O)OCC | 30% | 10% | 70% | 40% | 90% | 20% | 100% | 95% | 100% |  |  |  |  |  |  |  |  | 
5 | C=C(C(=O)OCC)C(C)OC(=O)c1cc(Oc2ccc(C(F)(F)F)cc2Cl)ccc1Cl (stereo not drawn) | 5% | 0% | 35% | 0% | 95% | 20% | 75% | 40% | 100% |  |  |  |  |  |  |  |  | 
6 | COC(=O)/C=C(\C)OC(=O)c1cc(Oc2ccc(C(F)(F)F)cc2Cl)ccc1[N+](=O)[O-] | 25% | 15% | 80% | 5% | 80% | 50% | 75% | 95% | 100% |  |  |  |  |  |  |  |  | 
7 | COC(=O)/C=C/COC(=O)c1cc(Oc2ccc(C(F)(F)F)cc2Cl)ccc1[N+](=O)[O-] |  |  |  |  |  |  |  |  |  | 80% | 95% | 60% | 80% | 30% | 20% | 100% | 10% | 90%
8 | CCOC(=O)/C(C)=C(\C)OC(=O)c1cc(Oc2ccc(C(F)(F)F)cc2Cl)ccc1Cl | 5% | 0% | 25% | 0% | 25% | 20% | 90% | 30% | 100% |  |  |  |  |  |  |  |  | 
9 | CCOC(=O)/C=C(/OC(=O)c1cc(Oc2ccc(C(F)(F)F)cc2Cl)ccc1[N+](=O)[O-])C(F)(F)F |  |  | 0% |  | 35% | 0% | 0% | 50% | 60% |  |  |  |  |  |  |  |  | 
10 | CCOC(=O)/C=C(\C)OC(=O)c1cc(Oc2ccc(C(F)(F)F)cc2Cl)ccc1[N+](=O)[O-] | 10% | 10% | 90% | 80% | 60% | 40% | 85% | 98% | 100% |  |  |  |  |  |  |  |  | 
11 | CCCCOC(=O)/C=C/COC(=O)c1cc(Oc2ccc(C(F)(F)F)cc2Cl)ccc1[N+](=O)[O-] |  |  |  |  |  |  |  |  |  | 40% | 90% | 20% | 80% | 90% | 70% | 95% | 10% | 85%
12 | C=C(COC(=O)c1cc(Oc2ccc(C(F)(F)F)cc2Cl)ccc1Cl)C(=O)OCCC | 20% | 5% | 30% | 10% | 75% | 10% | 100% | 35% | 100% |  |  |  |  |  |  |  |  | 
13 | CC/C(=C\C(=O)OC)OC(=O)c1cc(Oc2ccc(C(F)(F)F)cc2Cl)ccc1[N+](=O)[O-] |  |  | 5% |  | 35% | 0% | 0% | 15% | 10% |  |  |  |  |  |  |  |  | 
14 | C/C(=C\C(=O)OC(C)(C)C)OC(=O)c1cc(Oc2ccc(C(F)(F)F)cc2Cl)ccc1[N+](=O)[O-] | 30% | 5% | 15% | 5% | 45% | 30% | 50% | 40% | 75% |  |  |  |  |  |  |  |  | 
15 | C=CCOC(=O)/C=C(\C)OC(=O)c1cc(Oc2ccc(C(F)(F)F)cc2Cl)ccc1[N+](=O)[O-] |  |  | 5% |  | 25% | 5% | 0% | 35% | 40% |  |  |  |  |  |  |  |  | 
16 | CC(C)OC(=O)/C=C/COC(=O)c1cc(Oc2ccc(C(F)(F)F)cc2Cl)ccc1[N+](=O)[O-] |  |  |  |  |  |  |  |  |  | 80% | 95% | 60% | 85% | 80% | 80% | 100% | 30% | 90%
17 | CCC/C(=C\C(=O)OCC)OC(=O)c1cc(Oc2ccc(C(F)(F)F)cc2Cl)ccc1[N+](=O)[O-] |  |  | 5% |  | 35% | 5% | 0% | 15% | 0% |  |  |  |  |  |  |  |  | 
18 | C=C(C(=O)OCC)C(C)OC(=O)c1cc(Oc2ccc(C(F)(F)F)cc2Cl)ccc1[N+](=O)[O-] (stereo not drawn) | 5% | 10% | 70% | 25% | 30% | 20% | 50% | 90% | 100% |  |  |  |  |  |  |  |  | 
19 | CCOC(=O)/C=C(\C)COC(=O)c1cc(Oc2ccc(C(F)(F)F)cc2Cl)ccc1[N+](=O)[O-] | 90% | 5% | 10% | 10% | 35% | 20% | 100% | 20% | 100% |  |  |  |  |  |  |  |  | 
20 | CCCOC(=O)/C=C/COC(=O)c1cc(Oc2ccc(C(F)(F)F)cc2Cl)ccc1[N+](=O)[O-] |  |  |  |  |  |  |  |  |  | 70% | 100% | 40% | 80% | 95% | 70% | 100% | 10% | 90%
21 | CCOC(=O)/C(C)=C(\C)OC(=O)c1cc(Oc2ccc(C(F)(F)F)cc2Cl)ccc1[N+](=O)[O-] | 0% | 10% | 50% | 20% | 25% | 15% | 35% | 55% | 100% |  |  |  |  |  |  |  |  | 
22 | CCOC(=O)/C=C(\C)OC(=O)c1cc(Oc2ccc(C(F)(F)F)cc2Cl)ccc1Cl |  | 0% | 20% | 10% | 95% | 20% |  | 25% |  |  |  |  |  |  |  |  |  | 
